Results as given in ChEMBL document CHEMBL3352502, “A dual inhibitor of matrix metalloproteinases and a disintegrin and metalloproteinases, [¹⁸F]FB-ML5, as a molecular probe for non-invasive MMP/ADAM-targeted imaging” (Bioorg Med Chem, 2015).
pIC50: −log10 of the molar value. Blank lines part the entries; values can stand above or below the compound they belong to.

Legend:
[1] = target: Macrophage metalloelastase (Homo sapiens, UniProt P39900); experiment: Inhibition of human recombinant MMP12 catalytic domain Mca-Pro-Leu-Gly-Leu-Dpa-Ala-Arg-NH2 fluorogenic substrate
Chain of Macrophage metalloelastase (P39900 whole entry, the tested form may be a part): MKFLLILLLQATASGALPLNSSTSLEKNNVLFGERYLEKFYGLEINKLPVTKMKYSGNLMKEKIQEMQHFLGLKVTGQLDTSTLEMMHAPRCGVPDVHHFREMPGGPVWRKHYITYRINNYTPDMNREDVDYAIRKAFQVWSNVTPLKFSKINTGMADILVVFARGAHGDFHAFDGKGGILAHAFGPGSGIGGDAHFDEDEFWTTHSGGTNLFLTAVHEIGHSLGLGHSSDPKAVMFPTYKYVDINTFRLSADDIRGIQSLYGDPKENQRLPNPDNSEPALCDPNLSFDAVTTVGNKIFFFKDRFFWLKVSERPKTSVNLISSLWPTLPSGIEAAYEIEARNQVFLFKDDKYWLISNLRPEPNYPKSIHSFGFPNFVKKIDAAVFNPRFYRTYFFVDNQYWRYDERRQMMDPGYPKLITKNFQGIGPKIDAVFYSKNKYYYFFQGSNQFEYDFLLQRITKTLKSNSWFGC
Outline: (§1)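 Recombinant human catalytic domains (MMP-2; MMP-9 lacking fibronectin type II insert and MMP-12, both E. coli-expressed) at 10 ng per well with fluorogenic substrate. Buffer: 50 mM Tris pH 7.4, 0.2 M NaCl, 10 mM CaCl₂, ZnCl₂, 0.05% v/v Brij-35. Fluorescence rise (ex 320/em 440 nm) read for 15 min at 20 °C over inhibitor series up to 1000 nM (or 100 µM). IC50 by sigmoidal fit, triplicate.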

[2] = target: 72 kDa type IV collagenase (Homo sapiens, UniProt P08253); experiment: Inhibition of human recombinant MMP2 catalytic domain using Mca-Pro-Leu-Gly-Leu-Dpa-Ala-Arg-NH2 fluorogenic substrate; outline: as §1
Chain of 72 kDa type IV collagenase (P08253 whole entry, the tested form may be a part): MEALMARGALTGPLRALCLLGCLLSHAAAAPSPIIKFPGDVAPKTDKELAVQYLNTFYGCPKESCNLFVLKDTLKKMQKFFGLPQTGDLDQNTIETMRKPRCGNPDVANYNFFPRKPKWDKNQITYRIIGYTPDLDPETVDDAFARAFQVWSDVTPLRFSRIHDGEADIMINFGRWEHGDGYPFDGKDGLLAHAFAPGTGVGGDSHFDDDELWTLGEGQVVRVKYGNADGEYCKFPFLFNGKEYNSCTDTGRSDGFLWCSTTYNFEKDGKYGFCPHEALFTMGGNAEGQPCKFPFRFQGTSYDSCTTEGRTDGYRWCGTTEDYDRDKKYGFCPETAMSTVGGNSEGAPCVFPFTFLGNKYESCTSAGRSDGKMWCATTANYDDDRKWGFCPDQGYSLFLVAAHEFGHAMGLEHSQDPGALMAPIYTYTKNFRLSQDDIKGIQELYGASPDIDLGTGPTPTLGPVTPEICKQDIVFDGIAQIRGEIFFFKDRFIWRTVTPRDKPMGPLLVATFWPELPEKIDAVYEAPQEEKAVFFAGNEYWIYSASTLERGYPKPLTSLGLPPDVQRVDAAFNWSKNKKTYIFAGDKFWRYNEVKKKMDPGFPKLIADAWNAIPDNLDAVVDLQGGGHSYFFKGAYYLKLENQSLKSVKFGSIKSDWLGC

[3] = target: Matrix metalloproteinase-9 (Homo sapiens, UniProt P14780); experiment: Inhibition of human recombinant MMP9 catalytic domain using Mca-Pro-Leu-Gly-Leu-Dpa-Ala-Arg-NH2 fluorogenic substrate; outline: as §1
Chain of Matrix metalloproteinase-9 (P14780 whole entry, the tested form may be a part): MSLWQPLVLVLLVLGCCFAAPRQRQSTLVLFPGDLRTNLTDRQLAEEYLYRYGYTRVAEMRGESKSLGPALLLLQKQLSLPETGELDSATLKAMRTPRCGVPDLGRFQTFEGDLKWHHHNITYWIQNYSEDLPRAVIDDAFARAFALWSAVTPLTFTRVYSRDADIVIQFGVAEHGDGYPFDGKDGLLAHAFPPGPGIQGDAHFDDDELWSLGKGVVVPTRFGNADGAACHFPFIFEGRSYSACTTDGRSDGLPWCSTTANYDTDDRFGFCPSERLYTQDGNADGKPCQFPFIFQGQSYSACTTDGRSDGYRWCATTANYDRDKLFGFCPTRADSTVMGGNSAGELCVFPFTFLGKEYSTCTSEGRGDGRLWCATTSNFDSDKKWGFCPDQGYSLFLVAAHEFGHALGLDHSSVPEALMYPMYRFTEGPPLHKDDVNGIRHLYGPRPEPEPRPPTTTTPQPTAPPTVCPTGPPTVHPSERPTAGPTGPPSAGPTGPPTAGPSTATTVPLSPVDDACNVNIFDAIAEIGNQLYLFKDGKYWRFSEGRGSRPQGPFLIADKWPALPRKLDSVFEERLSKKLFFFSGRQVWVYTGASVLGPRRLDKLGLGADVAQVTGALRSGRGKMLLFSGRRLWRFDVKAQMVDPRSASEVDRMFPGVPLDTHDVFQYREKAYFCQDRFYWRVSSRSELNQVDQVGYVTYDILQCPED

Intestine [4] = experiment: Drug uptake in HT1080 cells xenografted mouse large intestine after 90 mins; type: ADME, cell-based, HT-1080; conditions: in vivo, 1.5 h
Outline: (§2)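 Male BALB/c nu/nu mice, 7–8 weeks old, were given (2–2.5)×10⁶ HT1080 cells s.c. in the right shoulder in Matrigel/EMEM (1:1). They were used 14–21 days later at tumor volume 0.3–0.6 mL. [¹⁸F]FB-ML5 was given alone or co-injected with 2.5 mg/kg ML5. Tissues were weighed and gamma-counted. SUVmean = tissue MBq/g ÷ (injected MBq/body weight g). n = 6 per group, mean ± SD, unpaired t-test.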

[5] = Drug uptake in HT1080 cells xenografted mouse assessed as large intestine to plasma ratio after 90 mins in presence of non-radioactive ML5; type: ADME, cell-based, HT-1080; conditions: large intestine and plasma
Outline: (§3)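 Same HT1080 subcutaneous xenograft in male BALB/c nude mice. The tracer was co-injected with 2.5 mg/kg non-radioactive ML5 and scanned for 90 min. Organs and plasma were gamma-counted ex vivo at 90 min p.i. The tissue/plasma SUV_mean ratio was calculated. n = 6, mean SD, unpaired two-sided t-test against the group without ML5.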

Lung [6] = experiment: Drug uptake in HT1080 cells xenografted mouse lung after 90 mins in presence of non-radioactive ML5; type: ADME, cell-based, HT-1080; conditions: in vivo, 1.5 h; outline: as §2
Intestine [7] = experiment: Drug uptake in HT1080 cells xenografted mouse small intestine after 90 mins; type: ADME, cell-based, HT-1080; conditions: in vivo, 1.5 h; outline: as §2
[8] = Drug uptake in HT1080 cells xenografted mouse assessed as liver to plasma ratio after 90 mins in presence of non-radioactive ML5; type: ADME, cell-based, HT-1080; conditions: liver and plasma; outline: as §3
Liver [9] = experiment: Drug uptake in HT1080 cells xenografted mouse liver after 90 mins in presence of non-radioactive ML5; type: ADME, cell-based, HT-1080; conditions: in vivo, 1.5 h; outline: as §2
[10] = Drug uptake in HT1080 cells xenografted mouse assessed as heart to plasma ratio after 90 mins; type: ADME, cell-based, HT-1080; conditions: heart and plasma
Outline: (§4)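 Male BALB/c nude mice, 7–8 weeks, with (2–2.5)×10⁶ HT1080 cells in Matrigel/EMEM injected subcutaneously into the right shoulder. Tracer injected when tumors reached 0.3–0.6 mL (14–21 days), followed by a 90 min microPET scan. Ex vivo: organs and plasma gamma-counted at 90 min p.i. SUV_mean for each tissue divided by plasma SUV_mean. n = 6, mean SD.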

Plasma [11] = experiment: Drug uptake in HT1080 cells xenografted mouse plasma assessed as parent compound after 90 mins; type: ADME, cell-based, HT-1080; conditions: in vivo, 1.5 h
Outline: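 Parent fraction in plasma of control HT1080-bearing mice at 90 min p.i. Plasma (250 µL) was deproteinized with 750 µL ACN, centrifuged 3 min at 3000 rpm and filtered (0.22 µm). Analysed by semi-preparative reverse-phase HPLC with radioactivity detection; % intact tracer of total plasma radioactivity, n = 2.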

Lung [12] = experiment: Drug uptake in HT1080 cells xenografted mouse lung after 90 mins; type: ADME, cell-based, HT-1080; conditions: in vivo, 1.5 h; outline: as §2
[13] = Drug uptake in HT1080 cells xenografted mouse assessed as bone to plasma ratio after 90 mins in presence of non-radioactive ML5; type: ADME, cell-based, HT-1080; conditions: bone and plasma; outline: as §3
Intestine [14] = experiment: Drug uptake in HT1080 cells xenografted mouse large intestine after 90 mins in presence of non-radioactive ML5; type: ADME, cell-based, HT-1080; conditions: in vivo, 1.5 h; outline: as §2
[15] = Drug uptake in HT1080 cells xenografted mouse assessed as bone to plasma ratio after 90 mins; type: ADME, cell-based, HT-1080; conditions: bone and plasma; outline: as §4
Liver [16] = experiment: Drug uptake in HT1080 cells xenografted mouse liver after 90 mins; type: ADME, cell-based, HT-1080; conditions: in vivo, 1.5 h; outline: as §2
[17] = Octanol-water partition coefficient, log P of the compound; type: physicochemical
Outline: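 About 5 kBq [¹⁸F]FB-ML5 in saline was mixed with 495 µL PBS pH 7.4 and 500 µL n-octanol. Vortexed 5 min, centrifuged 5 min at 3000 rpm, then 100 µL of each layer gamma-counted. logP = log₁₀(cpm octanol/cpm aqueous), triplicate.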

[18] = Drug uptake in HT1080 cells xenografted mouse assessed as tumor to plasma ratio after 90 mins in presence of non-radioactive ML5; type: ADME, cell-based, HT-1080; conditions: tumor and plasma; outline: as §3
[19] = Drug uptake in HT1080 cells xenografted mouse assessed as liver to plasma ratio after 90 mins; type: ADME, cell-based, HT-1080; conditions: liver and plasma; outline: as §4
[20] = Drug uptake in HT1080 cells xenografted mouse assessed as heart to plasma ratio after 90 mins in presence of non-radioactive ML5; type: ADME, cell-based, HT-1080; conditions: heart and plasma; outline: as §3
Tumour [21] = experiment: Drug uptake in HT1080 cells xenografted mouse tumor after 90 mins in presence of non-radioactive ML5; type: ADME, Neoplasm, HT-1080; conditions: in vivo, 1.5 h; outline: as §2
Plasma [22] = experiment: Drug uptake in HT1080 cells xenografted mouse plasma after 90 mins; type: ADME, cell-based, HT-1080; conditions: in vivo, 1.5 h; outline: as §2
[23] = Drug uptake in HT1080 cells xenografted mouse assessed as large intestine to plasma ratio after 90 mins; type: ADME, cell-based, HT-1080; conditions: large intestine and plasma; outline: as §4
Bone [24] = experiment: Drug uptake in HT1080 cells xenografted mouse bone after 90 mins; type: ADME, cell-based, Bone element, HT-1080; conditions: in vivo, 1.5 h; outline: as §2
Heart [25] = experiment: Drug uptake in HT1080 cells xenografted mouse heart after 90 mins; type: ADME, cell-based, HT-1080; conditions: in vivo, 1.5 h; outline: as §2
Bone [26] = experiment: Drug uptake in HT1080 cells xenografted mouse bone after 90 mins in presence of non-radioactive ML5; type: ADME, cell-based, Bone element, HT-1080; conditions: in vivo, 1.5 h; outline: as §2
Heart [27] = experiment: Drug uptake in HT1080 cells xenografted mouse heart after 90 mins in presence of non-radioactive ML5; type: ADME, cell-based, HT-1080; conditions: in vivo, 1.5 h; outline: as §2
Tumour [28] = experiment: Drug uptake in HT1080 cells xenografted mouse tumor after 90 mins; type: ADME, Neoplasm, HT-1080; conditions: in vivo, 1.5 h; outline: as §2
[29] = Drug uptake in HT1080 cells xenografted mouse assessed as tumor to plasma ratio after 90 mins; type: ADME, cell-based, HT-1080; conditions: tumor and plasma; outline: as §4
Plasma [30] = experiment: Drug uptake in HT1080 cells xenografted mouse plasma after 90 mins in presence of non-radioactive ML5; type: ADME, cell-based, HT-1080; conditions: in vivo, 1.5 h; outline: as §2

- pIC50 [1]: 8.70
- pIC50 [2]: 8.13
- pIC50 [3]: 7.71
Structure (SMILES): CC(C)C[C@H](CC(=O)NO)C(=O)N[C@@H](Cc1ccccc1)C(=O)N[C@@H](CCCCN)C(N)=O

- pIC50 [1]: 6.86
- pIC50 [2]: 7.90
- pIC50 [3]: 7.50
Structure (SMILES): CC(C)C[C@H](CC(=O)NO)C(=O)N[C@@H](Cc1ccccc1)C(=O)N[C@@H](CCCCNC(=O)c1ccc(F)cc1)C(N)=O

- pIC50 [3]: 5.83
Structure (SMILES): CC(C)C[C@H](CC(=O)NOC(=O)c1ccc(F)cc1)C(=O)N[C@@H](Cc1ccccc1)C(=O)N[C@@H](CCCCNC(=O)c1ccc(F)cc1)C(N)=O

- SUV (Intestine [4]): 1.8
- Kp at 1.5 h [5]: 14.8
- SUV (Lung [6]): 0.106
- SUV (Intestine [7]): 5.207
- Kp at 1.5 h [8]: 10.9
- SUV (Liver [9]): 2
- Kp at 1.5 h [10]: 0.482
- Drug uptake (Plasma [11]): 23.2%
- SUV (Lung [12]): 0.254
- Kp at 1.5 h [13]: 0.09
- SUV (Intestine [14]): 2.75
- Kp at 1.5 h [15]: 0.179
- SUV (Liver [16]): 4.58
- logP [17]: 1.11
- Kp at 1.5 h [18]: 0.231
- Kp at 1.5 h [19]: 19.2
- Kp at 1.5 h [20]: 0.235
- SUV (Tumour [21]): 0.041
- SUV (Plasma [22]): 0.238
- Kp at 1.5 h [23]: 7.83
- SUV (Bone [24]): 0.041
- SUV (Heart [25]): 0.111
- SUV (Bone [26]): 0.017
- SUV (Heart [27]): 0.043
- SUV (Tumour [28]): 0.145
- Kp at 1.5 h [29]: 0.597
- SUV (Plasma [30]): 0.185
Structure (SMILES): CC(C)C[C@H](CC(=O)NO)C(=O)N[C@@H](Cc1ccccc1)C(=O)N[C@@H](CCCCNC(=O)c1ccc([18F])cc1)C(N)=O
